Calls of active or inactive are those of the source. No cut-off for these calls is given here.
Legend:
[1] = test system: Mycobacterium vanbaalenii; assay: Growth inhibition of Mycobacterium vanbaalenii at 50 uM up to 24 hrs; type: functional; details: Mycolicibacterium vanbaalenii
How it was run: (§1)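 Mycobacteria grown overnight or 2 days at 37 C, 300 rpm in 3.7% brain heart infusion broth; M. smegmatis diluted 8x before seeding. Diluted culture incubated with compound (M. vanbaalenii 50 uM, M. smegmatis 100 uM). Controls: 0.3% DMSO (negative), isoniazid (positive). A595 read at 4, 8, 18, 24 h. Mean ± SEM of four experiments; Dunnett's test.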

[2] = test system: Mycobacterium vanbaalenii; assay: Growth inhibition of Mycobacterium vanbaalenii at 50 uM after 18 hrs; type: functional; details: Mycolicibacterium vanbaalenii; how it was run: as §1
[3] = test system: Mycolicibacterium smegmatis; assay: Growth inhibition of Mycobacterium smegmatis at 100 uM after 24 hrs; type: functional, organism-based; how it was run: as §1
Escherichia coli [4] = assay: Toxicity against Escherichia coli JM 109 at 50 uM after 24 hrs; type: organism-based; details: in vivo
[5] = test system: Mycobacterium vanbaalenii; assay: Antimycobacterial activity against Mycobacterium vanbaalenii incubated up to 24 hrs; type: functional, Mycolicibacterium vanbaalenii
How it was run: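 M. vanbaalenii grown overnight or 2 days at 37 C, 300 rpm in 3.7% brain heart infusion broth, diluted, then incubated in medium with compound across a dose range. Growth read as A595 at 4, 8, 18 and 24 h; growth rate (%) taken from 24 h culture. IC50 from dose-response; mean ± SD, four independent experiments.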

[6] = Cytotoxicity against human SH-SY5Y at 50 uM after 2 days by CCK8 assay; type: cell-based; details: 48 h
How it was run: (§2)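 MDCK (5.0 x 10^3/well) and SH-SY5Y (1.5 x 10^4/well) in DMEM with 10% FBS, penicillin/streptomycin, 2 mM glutamine. Starved in 0.25% FBS (MDCK overnight, SH-SY5Y 2 days), then given compound at 50 uM in 0.25% FBS medium. Exposure: MDCK 1 day, SH-SY5Y 2 days. CCK-8 added, 3 h, WST-8 formazan A450. Isoniazid 50 uM control; mean ± SEM, n=4; Dunnett's test.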

Escherichia coli [7] = assay: Toxicity against Escherichia coli BL21 at 50 uM after 24 hrs
MDCK = assay: Cytotoxicity against MDCK at 50 uM after 1 day by CCK8 assay; type: cell-based, Canis lupus familiaris; details: dog, 24 h; how it was run: as §2
[8] = molecular target: T1, Enoyl-[acyl-carrier-protein] reductase [NADH] (Mycobacterium tuberculosis, UniProt P9WGR1); assay: Inhibition of Mycobacterium tuberculosis InhA
T1 sequence (P9WGR1 whole entry): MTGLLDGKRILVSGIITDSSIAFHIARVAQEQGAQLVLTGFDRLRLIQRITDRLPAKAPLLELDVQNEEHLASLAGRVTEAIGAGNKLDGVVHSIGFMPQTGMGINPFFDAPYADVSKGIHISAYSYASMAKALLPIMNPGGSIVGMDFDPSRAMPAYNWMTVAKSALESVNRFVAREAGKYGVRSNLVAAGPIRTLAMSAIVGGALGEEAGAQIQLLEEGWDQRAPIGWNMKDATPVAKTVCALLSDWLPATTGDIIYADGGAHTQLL

Thymidylate kinase = molecular target: T2, Thymidylate kinase (Mycobacterium tuberculosis, UniProt P9WKE1); assay: Inhibition of Mycobacterium tuberculosis thymidine monophosphate kinase
T2 sequence (P9WKE1 whole entry): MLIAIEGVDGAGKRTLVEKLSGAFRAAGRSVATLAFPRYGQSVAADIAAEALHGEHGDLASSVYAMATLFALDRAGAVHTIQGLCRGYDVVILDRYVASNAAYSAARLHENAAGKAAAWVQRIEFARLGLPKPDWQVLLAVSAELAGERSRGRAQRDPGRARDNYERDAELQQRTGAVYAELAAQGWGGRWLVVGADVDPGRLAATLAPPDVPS

Row | Structure (SMILES) | growth inhibition (GI) [1] | growth inhibition (GI) [2] | growth inhibition (GI) [3] | IC50 [5] | other results
1 | COc1ccc(-c2cc3ccccc3oc2=O)cc1NC(=O)COc1ccc(Cl)cc1C | inactive | – | – | – | –
2 | CCc1cc(=O)oc2cc(OCC(=O)OCc3ccccc3)c(Cl)cc12 | Active | Active | inactive | – | –
3 | Cc1ccc(Nc2nc(Nc3ccc(C)cc3)nc(Sc3nnc(C)s3)n2)cc1 | Active | Active | Active | 22 µM | Activity (Escherichia coli [4]): Non-toxic; Activity [6]: Toxic; Activity (Escherichia coli [7]): Non-toxic; Activity (MDCK): Toxic
4 | CCCc1cc(=O)oc2cc(OCC(=O)OCc3ccccc3)c(Cl)cc12 | inactive | – | – | – | –
5 | COC(=O)COc1ccc(NC(=O)c2ccc(C(C)(C)C)cc2)cc1 | inactive | – | – | – | –
6 | NC(=O)C1=CN([C@@H]2O[C@H](COP(=O)(O)OP(=O)(O)OC[C@H]3O[C@@H](n4cnc5c(N)ncnc54)[C@H](O)[C@@H]3O)[C@@H](O)[C@H]2O)C=C[C@H]1C(=O)c1ccncc1 | – | – | – | – | Ki [8]: 0.00075 µM
7 | O=C(Oc1cccc2cccnc12)c1ccc(S(=O)(=O)c2ccc(Cl)cc2)cc1 | Active | Active | Active | 20 µM | Activity (Escherichia coli [4]): Non-toxic; Activity [6]: Non-toxic; Activity (Escherichia coli [7]): Non-toxic; Activity (MDCK): Non-toxic
8 | CC(C)Oc1cccc(-c2cc(C(=O)NCCc3ccc(S(N)(=O)=O)cc3)c3ccccc3n2)c1 | Active | Active | Active | 15 µM | Activity (Escherichia coli [4]): Non-toxic; Activity [6]: Non-toxic; Activity (Escherichia coli [7]): Non-toxic; Activity (MDCK): Non-toxic
9 | O=C(Nc1ccc(OCc2ccccc2)cc1)C1CCN(C(=O)c2ccc([N+](=O)[O-])cc2)CC1 | inactive | – | – | – | –
10 | Cc1cn([C@H]2C[C@H](CN=[N+]=[N-])[C@@H](COP(=O)(O)O)O2)c(=O)[nH]c1=O | – | – | – | – | Ki (Thymidylate kinase): 10 µM
11 | NNC(=O)c1ccncc1 [ISONIAZID] | – | Active | Active | 2.6 µM | –
12 | CCOc1ccc(NC(=O)CSc2nc3ccc(NC(=O)c4ccccc4C)cc3s2)cc1 | inactive | – | – | – | –
13 | CCCCc1cc(=O)oc2cc(OCC(=O)OCC)c(Cl)cc12 | inactive | – | – | – | –

— ChEMBL document CHEMBL2311442, “Identification of novel antimycobacterial chemical agents through the in silico multi-conformational structure-based drug screening of a large-scale chemical library” (Eur J Med Chem, 2013)
